In the library only some 1.9% were active in any assay of this set; here they are far more common.
ASAP1 inh = inhibitors of human ASAP1 ArfGAP activity, primary screen, biochemical, fluorescence polarization; Arf-GAP with SH3 domain, ANK repeat and PH domain-containing protein 1 (Homo sapiens), …; ASAP1-stimulated ARF1 GTP hydrolysis, GDP FP detection; inhibition, % at 16.5 µM; 0.19% of 360,000 active; AID 624377, 2012; in the data active = inhibition above about 25%;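 also: 0% = vehicle with enzyme and substrate and 100% = no enzyme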
Target sequence (Q9ULH1 325-724 limits assumed): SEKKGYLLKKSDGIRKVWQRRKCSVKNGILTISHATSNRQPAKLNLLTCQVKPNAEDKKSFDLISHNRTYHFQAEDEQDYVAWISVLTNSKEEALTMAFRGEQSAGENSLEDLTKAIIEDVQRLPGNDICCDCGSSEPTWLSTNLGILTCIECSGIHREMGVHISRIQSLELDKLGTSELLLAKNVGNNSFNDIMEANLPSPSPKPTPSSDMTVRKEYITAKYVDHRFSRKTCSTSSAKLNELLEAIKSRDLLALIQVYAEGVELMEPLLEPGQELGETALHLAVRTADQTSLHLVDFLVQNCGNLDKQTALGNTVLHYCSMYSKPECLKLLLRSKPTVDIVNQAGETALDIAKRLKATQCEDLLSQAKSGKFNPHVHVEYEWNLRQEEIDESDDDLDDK
ARFGAP1 inh = inhibitors of rat ARFGAP1 GAP activity, primary screen, biochemical, fluorescence polarization, GDP tracer; inhibition, % at 16.5 µM; ADP-ribosylation factor GTPase-activating protein 1 (Rattus norvegicus), Q62848; Arfgap1-stimulated ARF1 GTP hydrolysis, GDP FP detection; 0.26% of 360,000 active;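 active = inhibition above a per-plate limit, mean inhibition of low control wells plus 3 SD, cut at about 25% in these data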;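 also: 0% = DMSO wells with enzyme and 100% = wells lacking Arfgap1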
Target sequence (Q62848 1-136 limits assumed): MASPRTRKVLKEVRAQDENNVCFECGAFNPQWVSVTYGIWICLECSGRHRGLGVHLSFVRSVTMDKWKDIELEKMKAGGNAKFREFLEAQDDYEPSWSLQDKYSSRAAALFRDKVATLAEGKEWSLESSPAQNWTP
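System: truncated rat Arfgap1 GAP domain / Medium: HEPES-based buffer, pH 7.5 / Also added: N-terminally truncated human ARF1-GTP substrate / Incubation: enzyme reaction 120 min at 25 °C after 20 min preincubation / Measured by: FP of antibody-bound GDP Alexa 633 tracer, ex 620/em 688 nm / Replicates: singlicate, each compound tested once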
Rtt109 Vps75 = inhibitors of C. albicans Rtt109/Vps75 HAT, primary screen, biochemical, ThioGlo CoA-SH fluorescence, plate reader | Histone acetyltransferase RTT109 (Candida albicans (strain SC5314 / ATCC MYA-2876)), … | purified Rtt109/Vps75, 4 h | inhibition, % at 34.9 µM | 0.16% of 330,000 active;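 active = inhibition of at least 50% in every replicate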
Efflux pump inh = inhibitors of Candida efflux pumps in yeast, primary screen, S. cerevisiae, Nile Red, multiplex; AID 485275, 2010; S. cerevisiae Candida pump triplex; 0.44% of 330,000 active; inhibition, % at 10 µM;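 active = plate passing quality check with inhibition over a set limit, or well fluorescence over plate mean plus 4 SD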;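 also: Nile Red retained in pooled yeast measured as flow cytometry median fluorescence; 0% = buffer negative control and 100% = Enniatin B positive control; higher means more Nile Red kept so more efflux inhibition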
FGF22 binding-1 = binders of human FGF22 protein, primary screen, FGF22 synaptogenesis inhibitor project, biophysical, thermal shift, single point; 1.5% of 340,000 active; activity (Tm shift, normalised), % at 9.99 µM; AID 651658, 2012; recombinant FGF22 thermal shift, SYPRO orange fluorescence; percent of sucrose octasulfate shift, DMSO zero; Fibroblast growth factor 22 (Homo sapiens), Q9HCT0;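 active = mean Tm shift, scaled 0 neutral to 100 positive control, at about 1.3% or above, every replicate too, limit read from the data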
Target sequence (Q9HCT0 whole entry, looked up): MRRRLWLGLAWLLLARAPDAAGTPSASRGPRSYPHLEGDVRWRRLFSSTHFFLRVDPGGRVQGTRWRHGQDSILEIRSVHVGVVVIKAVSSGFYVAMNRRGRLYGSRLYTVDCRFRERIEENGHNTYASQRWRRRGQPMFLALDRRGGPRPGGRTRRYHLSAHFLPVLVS
FGF22 binding-2 = binders of human FGF22 protein, dose response, FGF22 synaptogenesis inhibitor project, biophysical, thermal shift, cherry-pick retest. shares compounds with FGF22 binding-1. recombinant FGF22 thermal shift, SYPRO orange fluorescence. thermal shift activity, °C (ΔTm) at 38 µM. 2% of 1,000 active. AID 720646, 2013;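 active = fitted rise in melting shift crosses a set limit at or below the top valid dose tested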
FGF22 TSA DP = binders of human FGF22 protein, dose response, FGF22 synaptogenesis inhibitor project, biophysical, thermal shift, dry powder; shares compounds with FGF22 binding-1; Thermal shift assay, SYPRO orange, melting temperature shift; Tm shift (activity), % at 38 µM; 50 tested, under 10 active; AID 743017, 2013;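 active = compounds whose fitted dose curve of melting temperature shift rises past a set threshold within the tested doses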
SYPRO no-protein = compound-only thermal shift signal without protein, dose response, artefact control for FGF22 binder project, biochemical, cherry-picked samples, RT-PCR instrument; AC50, µM (top dose mostly 38 µM); compound-only SYPRO orange thermal shift counter-screen, no protein; shares compounds with FGF22 binding-1; 2% of 1,000 active;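 active = rising signal whose fitted curve reaches the 0.54 level within the top valid dose, showing a melting point, actives reach about 13 µM in these data; inactive = the rest, including activity in the opposite direction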; also: value is where the raw curve crosses a fixed level and not half-maximal
Starred values were filed as active, the others as inactive; i = inactive; . = no result given; [ ] = remark or other dose.

SMILES	ASAP1 inh	ARFGAP1 inh	Rtt109 Vps75	Efflux pump inh	FGF22 binding-1	FGF22 binding-2	SYPRO no-protein	others
COc1ccc(S(=O)(=O)N(C)C[C@@H]2Oc3ccc(NC(=O)Nc4ccccc4)cc3CC(=O)N([C@H](C)CO)C[C@@H]2C)cc1	.	.	.	.	1.7*	0.036[42 µM]	i
CCS(=O)(=O)c1ccc(O)c(NC(=O)COc2ccc(OC)cc2)c1	-6.0	10.9	3.0	-0.2	.	.	.
CCCc1nc2cc(C)c(Br)c(C)n2c1CC1CCCCC1	3.4	1.8	.	.	0.5	.	.
CN1C(=O)c2cc(NC(=O)c3cccc(F)c3)ccc2OC[C@H]2O[C@@H](CC(=O)NCc3ccccc3)CC[C@H]21	.	.	.	.	1.7*	-0.023[42 µM]	i
Cc1ccc(SCCC(=O)NCc2ccco2)cc1	-1.4	-10.2	1.0	0.0	.	.	.
COCC(=O)Nc1ccc2c(c1)[C@@H]1C[C@@H](CC(=O)NCc3ccccn3)O[C@@H](CO)[C@@H]1O2	.	.	.	.	1.3*	0.018[42 µM]	i
Cc1cc(-c2[nH]nc3c2C(c2cccc(O)c2)C(C#N)=C(N)O3)c(C)s1 (stereo unspecified)	2.2	-5.6	17.2	-0.1	.	.	.
NC(=O)c1ccsc1NC(=O)COC(=O)Cc1c[nH]c2ccccc12	12.6	9.5	7.2	-0.1	1.8*	.	i
CC(C)NC(=O)Nc1ccc2c(c1)C(=O)N([C@@H](C)CO)C[C@@H](C)[C@@H](CN(C)C(=O)Nc1ccc(F)cc1)OCCCC[C@@H](C)O2	.	.	.	.	-0.4	.	.
C/C=C/c1ccc([C@@H]2[C@H](C#N)N(C(=O)CN3CCOCC3)[C@H]2CO)cc1	.	.	.	.	2.3*	0.156[42 µM]	i
COC(=O)C[C@H]1CC[C@@H]2[C@@H](COc3ccc(NC(=O)Nc4ccc(C#N)cc4)cc3C(=O)N2C)O1	.	.	.	.	1.3*	-0.133	2.4µM*	FGF22 TSA DP=0.3
O=C(Nc1cc(Cl)cc(Cl)c1)N[C@@H]1CC[C@@H](CCNS(=O)(=O)c2cccc(F)c2)O[C@H]1CO	.	.	.	.	2.6*	-0.223[42 µM]	i	FGF22 TSA DP=0.1
CCCCN(CCCC)Cc1cc(=O)oc2cc(OC)ccc12	-9.5	-6.2	.	.	0.2	.	.
Cc1ccc(NC(=O)CS(=O)CC(=O)N(C2CCCC2)C(C)C(=O)NC2CCCCC2)cc1 (stereo unspecified)	-3.1	2.5	0.3	0.4	.	.	.
Cc1ccc(CSc2nc3ccncc3n2CC(=O)Nc2cc(C)cc(C)c2)cc1	-9.3	8.7	-4.6	0.0	0.0	.	.
Cc1ccc(OCc2cc(C(=O)N(CCO)Cc3cccs3)no2)cc1C	0.1	14.2	6.6	2.2	-0.1	.	.
CC(C)(C)NC(=O)N1CCC(CO)(Cc2ccccc2Cl)CC1	0.5	-12.1	-6.1	0.0	1.5*	-0.031	i
CC(OC(=O)c1oc2ccccc2c1CSC1CCCCC1)C(=O)NC(N)=O (stereo unspecified)	3.8	2.1	2.7	-0.1	.	.	.
COc1ccc(OC)c(NC(=O)NNC(=O)CCCOc2ccc(Cl)cc2C)c1	1.6	11.9	19.3	-0.1	1.7*	0.028	i
COc1ccc(NC(=O)N[C@@H]2CC[C@H](CCn3cc(-c4ccc(F)cc4)nn3)O[C@H]2CO)cc1	.	.	.	.	0.0	.	.
Cc1ccc(S[C@]2(C(=O)NC(C)C)CC(=O)N(C3CCCCC3)[C@@H]2c2ccc(CO)cc2I)cc1	.	.	.	.	-0.7	.	.
CCC(=O)Nc1ccc2c(c1)C(=O)N(C)C[C@H](OC)[C@@H](C)CN(C(=O)CC)[C@@H](C)CO2	.	.	.	.	1.5*	0.128[42 µM]	i
NC(=O)c1ncn([C@@H]2O[C@H](CO)[C@@H](O)[C@H]2O)n1	2.3	3.4	3.0	0.2	-0.1	.	.
CN(c1ccccc1C(=O)N1CCN(c2cccc(Cl)c2)CC1)S(C)(=O)=O	7.8	7.7	-4.8	0.0	.	.	.
C[C@H]1CN([C@@H](C)CO)S(=O)(=O)c2ccc(-c3ccncc3)cc2O[C@H]1CN(C)C(=O)Nc1ccc(C(F)(F)F)cc1	.	.	.	.	2.0*	0.048	i
SMILES	ASAP1 inh	ARFGAP1 inh	Rtt109 Vps75	Efflux pump inh	FGF22 binding-1	FGF22 binding-2	SYPRO no-protein	others
O=C(c1ccccc1F)N1CC(=O)N2[C@@H](CO)[C@H](c3ccc(-c4ccc(F)cc4)cc3)[C@@H]2C1	.	.	.	.	1.8*	0.142[42 µM]	i
COc1ccc(CNCC(O)(c2ccccc2)c2ccc(F)cc2)cc1OC (stereo unspecified)	-10.1	3.2	-16.2	0.0	0.0	.	.
COC(=O)CN1C(=S)N(c2ccc(Cl)cc2)C(=O)C1CC(=O)Nc1ccc(F)cc1 (stereo unspecified)	10.1	0.6	-0.5	-0.5	1.9*	-0.156	i
C/C=C/c1ccc2c(c1)O[C@H](CN(C)C(=O)Nc1cc(F)ccc1F)[C@H](C)CN([C@H](C)CO)S2(=O)=O	.	.	.	.	1.2*	0.026[42 µM]	i
O=C(O)Cc1ccc(NC(=O)c2ccc(Cl)c(Cl)c2)cc1	0.7	0.7	-4.0	0.0	1.8*	0.572	i	FGF22 TSA DP=0.0
C[C@H]1CCCCO[C@H](CN(C)C(=O)c2ccncc2)[C@@H](C)CN([C@@H](C)CO)C(=O)c2cc(N(C)C)ccc2O1	.	.	.	.	-0.3	.	.
Cc1noc(C)c1NC(=O)Nc1ccc2c(c1)CC(=O)N([C@H](C)CO)C[C@@H](C)[C@H](CN(C)S(=O)(=O)c1ccc(F)cc1)O2	.	.	.	.	0.0	.	.
COCCNC(=O)CCc1nnc2ccc(N3CCC(C)CC3)nn12	9.0	-1.1	9.9	-0.1	1.6*	0.037	i
Cc1ccc(S(=O)(=O)N(C)/N=C/c2ccc(N(C)C)cc2)cc1	-1.1	4.4	-0.2	-0.1	20.4*	0.158	i
CC(C)N(C[C@H]1N[C@H](CO)[C@H]1c1ccccc1)S(=O)(=O)c1ccccc1	.	.	.	.	1.4*	0.02[42 µM]	i
O=C(NCc1ccc(Cl)cc1)c1n[nH]c([N+](=O)[O-])c1Cl	24.3	6.2	3.4	-0.2	4.2*	0.337	i
COc1ccc2cc(CCNC(=O)c3ccc(S(=O)(=O)N4CCOCC4)cc3)c(=O)[nH]c2c1	-6.2	0.0	31.3	0.1	0.1	.	.
COc1cccc(C#Cc2ccc([C@H]3[C@@H](CO)N4C(=O)CN(C(=O)c5ccccc5)C[C@@H]34)cc2)c1	.	.	.	.	1.4*	0.001[42 µM]	i
